Tests used:
[1] = tested on: Cardiac muscle cell; assay: Toxicity in human inducible pluripotent stem cell derived cardiomyocytes assessed as reduction in beating rate at 10 nM after 20 mins by multi-electrode array electrophysiology study; assay type: cell-based; set-up: scale not given: the % may be the effect or the level left; settings: 0.01 µM
In short: (§1)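 hiPSC cardiomyocytes were grown 7 days at 7% CO2 on gelatin, then co-cultured with 10% cardiac fibroblasts for 7 days on laminin-coated 9-well MEA plates until they formed a beating monolayer. After 20-60 min equilibration at 37 °C, compound was added in maintenance medium (DMSO or NaOH vehicle below 0.1% or 30 µM). Field potentials were recorded at 10 kHz from 28 electrodes/well for at least 2 h. Reported as mean change in beating rate versus control, mean ± SD of ≥3 experiments.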

[2] = molecular target: Sphingosine 1-phosphate receptor 1 (Homo sapiens, UniProt P21453); assay: Agonist activity at human S1P1 receptor expressed in CHO cell membranes after 45 mins by [35S]GTPgammaS binding assay; assay type: functional
In short: (§2)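 Membranes from S1P1/CHO or EDG3-Ga15-bla HEK293T cells (final protein 3 µg/well) incubated with compound (11-point, 3-fold dilution) and [35S]GTP 0.2 nM final in 20 mM HEPES pH 7.5, 10 mM MgCl2, 150 mM NaCl, 1 mM EGTA, 1 mM DTT, 10 µM GDP, 0.1% fatty acid free BSA, 10 µg/ml saponin, 45 min at room temperature. Filter capture, scintillation counting; EC50 taken at 50% of each compound's Ymax.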

[3] = tested on: Cardiac muscle cell; assay: Toxicity in human inducible pluripotent stem cell derived cardiomyocytes assessed as reduction in beating rate at 1 nM after 20 mins by multi-electrode array electrophysiology study; assay type: cell-based; set-up: scale not given: the % may be the effect or the level left; settings: 0.001 µM; in short: as §1
[4] = Prodrug conversion in Lewis rat blood assessed as parent compound levels at 2 mg/kg, po after 24 hrs; assay type: ADME, organism-based; settings: in vivo, read-out: Drug metabolism
[5] = Half life in Lewis rat at 2 mg/kg, po after 72 hrs; assay type: ADME, organism-based; settings: in vivo
[6] = tested on: Rattus norvegicus; assay: Immunosuppressive activity in Lewis rat assessed as reduction in blood lymphocytes count at 2 mg/kg, po after 24 hrs relative to control; assay type: functional; set-up: scale not given: the % may be the effect or the level left
In short: (§3)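 Oral dosing in Lewis rats, with PEG300 as vehicle, given as solution or suspension adjusted for free test article if salt forms are used. Blood sampled at several time points. Lymphocytes counted on a hematology analyzer. Result is the reduction in circulating lymphocyte percentage versus the vehicle group at each time, averaged per group (n = 2).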

[7] = tested on: Rattus norvegicus; assay: Immunosuppressive activity in Lewis rat assessed as reduction in blood lymphocytes count at 2 mg/kg, po after 4 hrs relative to control; assay type: functional; set-up: scale not given: the % may be the effect or the level left; in short: as §3
[8] = Prodrug conversion in Lewis rat blood assessed as parent compound levels at 2 mg/kg, po after 48 hrs; assay type: ADME, organism-based; settings: in vivo, read-out: Drug metabolism
[9] = Prodrug conversion in Lewis rat blood assessed as parent compound levels at 2 mg/kg, po after 4 hrs; assay type: ADME, organism-based; settings: in vivo, read-out: Drug metabolism
[10] = tested on: Rattus norvegicus; assay: Immunosuppressive activity in Lewis rat assessed as reduction in blood lymphocytes count at 2 mg/kg, po after 48 hrs relative to control; assay type: functional; set-up: scale not given: the % may be the effect or the level left; in short: as §3
[11] = Prodrug conversion in Lewis rat blood assessed as formation phosphate metabolite at 2 mg/kg, po after 48 hrs; assay type: ADME, organism-based; settings: in vivo
[12] = Prodrug conversion in Lewis rat blood assessed as formation phosphate metabolite at 2 mg/kg, po after 24 hrs; assay type: ADME, organism-based; settings: in vivo
[13] = Prodrug conversion in Lewis rat blood assessed as formation phosphate metabolite at 2 mg/kg, po after 4 hrs; assay type: ADME, organism-based; settings: in vivo
[14] = molecular target: Sphingosine 1-phosphate receptor 3 (Homo sapiens, UniProt Q99500); assay: Agonist activity at human EDG3-Ga15-bla expressed in HEK293T cells after 45 mins by [35S]GTPgammaS binding assay; assay type: functional, cell-based; in short: as §2
[15] = tested on: Rattus norvegicus; assay: Immunosuppressive activity in po dosed Lewis rat assessed as reduction in blood lymphocytes after 24 hrs; assay type: functional; in short: as §3
[16] = organism: Mus musculus; assay: Pulmonary toxicity in mouse assessed as increase in BAL protein levels at 30 times ED50; assay type: organism-based; settings: in vivo
[17] = organism: Mus musculus; assay: Pulmonary toxicity in mouse assessed as increase in BAL protein levels up to 10 times ED50; assay type: organism-based; settings: in vivo
[18] = organism: Mus musculus; assay: Pulmonary toxicity in mouse assessed as increase in BAL protein levels at 60 times ED50; assay type: organism-based; settings: in vivo
[19] = organism: Mus musculus; assay: Pulmonary toxicity in mouse assessed as increase in BAL protein levels at ED50; assay type: organism-based; settings: in vivo

Sphingosine 1-phosphate receptor 1, sequence (P21453 whole entry): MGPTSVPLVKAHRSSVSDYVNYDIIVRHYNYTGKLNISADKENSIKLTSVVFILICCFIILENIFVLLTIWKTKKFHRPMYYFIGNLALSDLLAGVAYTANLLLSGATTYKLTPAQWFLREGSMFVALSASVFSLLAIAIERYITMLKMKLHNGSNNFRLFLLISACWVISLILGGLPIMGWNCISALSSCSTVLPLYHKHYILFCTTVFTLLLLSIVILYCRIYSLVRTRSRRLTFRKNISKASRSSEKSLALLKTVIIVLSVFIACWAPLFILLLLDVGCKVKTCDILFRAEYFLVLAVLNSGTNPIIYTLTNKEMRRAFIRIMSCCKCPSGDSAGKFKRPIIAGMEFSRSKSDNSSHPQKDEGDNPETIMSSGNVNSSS
Sphingosine 1-phosphate receptor 3, sequence (Q99500 whole entry): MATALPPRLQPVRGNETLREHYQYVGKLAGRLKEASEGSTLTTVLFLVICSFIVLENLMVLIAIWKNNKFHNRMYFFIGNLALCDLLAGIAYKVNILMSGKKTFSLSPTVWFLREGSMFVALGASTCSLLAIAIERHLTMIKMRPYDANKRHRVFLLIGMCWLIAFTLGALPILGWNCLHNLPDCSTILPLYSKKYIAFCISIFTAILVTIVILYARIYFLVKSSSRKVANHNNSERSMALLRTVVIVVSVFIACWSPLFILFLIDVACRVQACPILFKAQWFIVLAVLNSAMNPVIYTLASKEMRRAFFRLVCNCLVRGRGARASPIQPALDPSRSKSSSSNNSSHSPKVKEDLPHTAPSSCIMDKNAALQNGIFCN

Structure (SMILES) | Activity [1] | Emax [2] | Activity [3] | concentration [4] | half-life [5] | Activity [6] | Activity [7] | concentration [8] | concentration [9] | Activity [10] | Drug metabolism [11] | Drug metabolism [12] | Drug metabolism [13] | EC50 [2] | EC50 [14] | ED50 [15] | Activity [16] | Activity [17] | Activity [18] | Activity [19]
CCCCOc1nc2c(s1)-c1ccc([C@H]3CC[C@](N)(COP(=O)(O)O)C3)cc1CC2 | 36% | 58% | 16% |  |  |  |  |  |  |  |  |  |  |  |  |  |  |  |  | 
CCCCN(C)c1nc2c(s1)-c1ccc([C@H]3CC[C@](N)(CO)C3)cc1CC2 |  |  |  | 18 nM | 9 h | 27% | 30% | 4.1 nM | 110 nM | 4.4% |  |  |  |  |  |  |  |  |  | 
CCCCCCc1nc2c(s1)-c1ccc([C@H]3CC[C@](N)(CO)C3)cc1CC2 |  |  |  | 66 nM | 35 h | 82% | 59% | < 10 nM | 110 nM | 74% | 50 nM | 160 nM | 140 nM |  |  |  |  |  |  | 
CCCCCCOc1nc2ccc3cc([C@H]4CC[C@](N)(CO)C4)ccc3c2s1 |  |  |  | 78 nM | 41 h | 83% | 73% | 41 nM | 81 nM | 86% | 160 nM | 250 nM | 260 nM |  |  |  |  |  |  | 
CCCCCc1nc2c(s1)-c1ccc([C@H]3CC[C@](N)(COP(=O)(O)O)C3)cc1CC2 | Toxic | 79% | Toxic |  |  |  |  |  |  |  |  |  |  | 21 nM | > 3000 nM |  |  |  |  | 
CCCCCc1nc2c(s1)-c1ccc([C@H]3CC[C@](N)(CO)C3)cc1CC2 |  |  |  | 55 nM | 20 h | 83% | 33% | 25 nM | 100 nM | 56% | 16 nM | 56 nM | 91 nM |  |  | 0.5 mg/kg | Non-Toxic | Non-Toxic | Toxic | 
CCCc1nc2c(s1)-c1ccc([C@H]3CC[C@](N)(CO)C3)cc1CC2 |  |  |  | < 19 nM | < 2 h | 0% | 41% |  | 110 nM |  |  | < 10 nM | 79 nM |  |  |  |  |  |  | 
CCCCCCCc1nc2c(s1)-c1ccc([C@H]3CC[C@](N)(CO)C3)cc1CC2 |  |  |  | 110 nM | > 50 h | 77% | 40% | 43 nM | 66 nM | 80% | 150 nM | 300 nM | 63 nM |  |  |  |  |  |  | 
CCCCOc1nc2ccc3cc([C@H]4CC[C@](N)(CO)C4)ccc3c2s1 |  |  |  | 21 nM | 14 h | 77% | 65% | 12 nM | 28 nM | 59% | < 5 nM | < 5 nM | 5.1 nM |  |  |  |  |  |  | 
CCCCOc1nc2c(s1)-c1ccc([C@H]3CC[C@](N)(CO)C3)cc1CC2 |  |  |  | 7 nM | 5 h | 68% | 74% | < 5 nM | 35 nM | 26% | 4 nM | 20 nM | 34 nM |  |  | 1 mg/kg |  |  |  | Toxic
COc1cccc(-c2nc3c(s2)-c2ccc([C@H]4CC[C@](N)(CO)C4)cc2CC3)c1 |  |  |  | 68 nM | 4 h | 63% | 31% | < 5 nM | 97 nM | 30% | < 5 nM | < 5 nM | 39 nM |  |  |  |  |  |  | 
CCCCOCCOc1nc2c(s1)-c1ccc([C@H]3CC[C@](N)(COP(=O)(O)O)C3)cc1CC2 |  | 110% |  |  |  |  |  |  |  |  |  |  |  | 1 nM | 190 nM |  |  |  |  | 
CCCCSc1nc2ccc3cc([C@H]4CC[C@](N)(CO)C4)ccc3c2s1 |  |  |  | 8 nM | 6 h | 75% | 69% | < 5 nM | 15 nM | 59% | < 5 nM | 8.1 nM | 10 nM |  |  |  |  |  |  | 
CCCCc1nc2c(s1)-c1ccc([C@H]3CC[C@](N)(CO)C3)cc1CC2 |  |  |  | 9.4 nM | < 4 h | 48% | 66% | < 5 nM | 77 nM | 12% | < 5 nM | 8.2 nM | 97 nM |  |  |  |  |  |  | 
CCCCCCOc1nc2c(s1)-c1ccc([C@H]3CC[C@](N)(CO)C3)cc1CC2 |  |  |  | 31 nM | 25 h | 82% | 66% | 17 nM | 72 nM | 82% | < 5 nM | < 5 nM | 62 nM |  |  |  |  |  |  | 
CCCc1nc2c(s1)-c1ccc([C@H]3CC[C@](N)(COP(=O)(O)O)C3)cc1CC2 |  | 79% |  |  |  |  |  |  |  |  |  |  |  |  |  |  |  |  |  | 
CCCCCOc1nc2c(s1)-c1ccc([C@H]3CC[C@](N)(CO)C3)cc1CC2 |  |  |  | 29 nM | 21 h | 80% | 67% | 12 nM | 81 nM | 59% | < 5 nM | 26 nM | 71 nM |  |  |  |  |  |  | 
CCCCCSc1nc2c(s1)-c1ccc([C@H]3CC[C@](N)(CO)C3)cc1CC2 |  |  |  | 16 nM | 5 h | 76% | 72% | < 5 nM | 87 nM | 44% | < 5 nM | 10 nM | 43 nM |  |  |  |  |  |  | 
Cc1ccc(-c2nc3c(s2)-c2ccc([C@H]4CC[C@](N)(CO)C4)cc2CC3)cc1 |  |  |  | 37 nM | 6 h | 2.1% | 9.3% |  | 48 nM |  |  | 19 nM | 12 nM |  |  |  |  |  |  | 
CCCCSc1nc2c(s1)-c1ccc([C@H]3CC[C@](N)(COP(=O)(O)O)C3)cc1CC2 | Toxic | 58% | Toxic |  |  |  |  |  |  |  |  |  |  |  |  |  |  |  |  | 
CCCCNc1nc2c(s1)-c1ccc([C@H]3CC[C@](N)(CO)C3)cc1CC2 |  |  |  |  |  | 0% | 37% |  | 33 nM |  |  | 190 nM | 570 nM |  |  |  |  |  |  | 
CCCCCOc1nc2ccc3cc([C@H]4CC[C@](N)(CO)C4)ccc3c2s1 |  |  |  | 17 nM | 35 h | 80% | 80% | 8.3 nM | 31 nM | 68% |  |  |  |  |  |  |  |  |  | 
CCCCNc1nc2c(s1)-c1ccc([C@H]3CC[C@](N)(COP(=O)(O)O)C3)cc1CC2 |  | 49% |  |  |  |  |  |  |  |  |  |  |  | 130 nM |  |  |  |  |  | 
CCCCCCCc1nc2c(s1)-c1ccc([C@H]3CC[C@](N)(COP(=O)(O)O)C3)cc1CC2 |  | 98% |  |  |  |  |  |  |  |  |  |  |  |  |  |  |  |  |  | 
CCCCCCOc1nc2c(s1)-c1ccc([C@H]3CC[C@](N)(COP(=O)(O)O)C3)cc1CC2 |  | 100% |  |  |  |  |  |  |  |  |  |  |  |  |  |  |  |  |  | 

From ChEMBL document CHEMBL4251543, “Identification of potent tricyclic prodrug S1P1 receptor modulators” (Medchemcomm, 2017)
